Results as given in ChEMBL document CHEMBL4354813, “Design, Synthesis, and Pharmacological Evaluation of Potent Positive Allosteric Modulators of the Glucagon-like Peptide-1 Receptor (GLP-1R)” (J Med Chem, 2020).
Calls of active or inactive are those of the source. No cut-off for these calls is given here.

Key:
Rattus norvegicus [1] = organism: Rattus norvegicus; assay: Inhibition of GLP1(9-36)NH2-mediated glucose-stimulated insulin secretion in dispersed rat pancreatic islets at 10 uM incubated for 2 hrs by ELISA; assay type: functional
Method in brief: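 Dispersed islets from male Sprague Dawley rats (collagenase digestion, Histopaque purification, Accutase dispersal, cultured up to 4 days). Pre-incubated 1 h in Krebs-Ringer with 5.6 mM glucose, then 2 h at 37 °C with 15 mM glucose, ±10 nM GLP1(9-36)NH2, ±compound 10 µM, DMSO vehicle; insulin by HTRF ELISA as % of total, n-fold vs control; N≥9.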

Pancreatic islet = assay: Inhibition of glucose-stimulated insulin secretion in dispersed GLP-1(-/-) mouse pancreatic islets at 10 uM incubated for 2 hrs by ELISA; assay type: functional, cell-based
Mus musculus [2] = assay: Suppression of blood glucose concentration in 4.5 mg/kg, ip GLP1(9-36)NH2-treated GLP-1R (-/-) C57Bl/6J mouse model at 30 mg/kg, po dosed 1 hrs before test and treated with 60 mg/kg, po OATP/MRP2 inhibitor rifampicin 2.5 hrs prior to oral glucose-tolerance test; assay type: functional, organism-based
Method in brief: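 GLP-1R-/- male mice aged 10 weeks, n=6, fasted overnight. Rifampicin 60 mg/kg p.o. 2.5 h before the oGTT, compound p.o. 1 h before, with or without GLP1(9-36)NH2 i.p. 15 min before. Glucose 2 g/kg orally. Tail-vein blood glucose by glucometer at 0, 15, 30, 60 and 90 min.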

Cytochrome P450 3A4 [3] = target: T1, Cytochrome P450 3A4 (Homo sapiens, UniProt P08684); assay: Inhibition of CYP3A4 (unknown origin) using testosterone as substrate; assay type: ADME
T1 sequence (P08684 whole entry): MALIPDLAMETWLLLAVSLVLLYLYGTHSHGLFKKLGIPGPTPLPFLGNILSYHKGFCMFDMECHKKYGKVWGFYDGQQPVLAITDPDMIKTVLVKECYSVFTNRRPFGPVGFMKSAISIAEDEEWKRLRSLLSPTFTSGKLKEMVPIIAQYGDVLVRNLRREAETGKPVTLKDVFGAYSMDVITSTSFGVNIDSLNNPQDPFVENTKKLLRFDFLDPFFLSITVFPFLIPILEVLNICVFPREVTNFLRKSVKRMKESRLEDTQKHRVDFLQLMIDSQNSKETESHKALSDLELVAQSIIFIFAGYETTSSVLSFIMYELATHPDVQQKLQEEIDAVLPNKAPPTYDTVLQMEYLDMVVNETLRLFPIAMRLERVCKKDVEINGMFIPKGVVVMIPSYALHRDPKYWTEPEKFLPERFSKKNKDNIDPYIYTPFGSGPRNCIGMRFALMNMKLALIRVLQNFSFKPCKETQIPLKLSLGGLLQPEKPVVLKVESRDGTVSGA

Cytochrome P450 3A4 [4] = target: T1, Cytochrome P450 3A4; assay: Inhibition of CYP3A4 (unknown origin) using midazolam substrate; assay type: ADME
[5] = Oral bioavailability in Wistar rat at 10 mg/kg administered as single dose treated 2 hrs after dosing with 40 mg/kg, po OATP/MRP2 inhibitor rifampicin and measured up to 24 hrs ESI-LC/MS-MS analysis; assay type: ADME, organism-based; conditions: in vivo
Method in brief: (§1)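 Male Wistar rats (n=3 per route) pretreated orally with rifampicin 40 mg/kg (0.6% methylcellulose, 0.5% Tween 80 in water) 2 h before compound, given 3 mg/kg i.v. in Glycoferol/Cremophor-water solution or 10 mg/kg p.o. wet-milled suspension. Plasma sampled up to 24 h; ESI-LC/MS-MS after acetonitrile precipitation (LOQ 1 ng/mL); noncompartmental analysis.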

[6] = Permeability from apical and basolateral in human Caco2/TC7 cells at pH 7.4 in presence of 0.5% BSA; assay type: ADME, cell-based; conditions: caco2/tc7, pH 7.4
[7] = target: T2, Solute carrier organic anion transporter family member 1B1 (Homo sapiens, UniProt Q9Y6L6); assay: Substrate activity at human OATP1B1 expressed in HEK293 cells assessed as increase in compound uptake at 1 uM LC-MS/MS analysis; assay type: ADME, cell-based; conditions: hek293, 1 µM, TDE = time-dependent effect
T2 sequence (Q9Y6L6 whole entry): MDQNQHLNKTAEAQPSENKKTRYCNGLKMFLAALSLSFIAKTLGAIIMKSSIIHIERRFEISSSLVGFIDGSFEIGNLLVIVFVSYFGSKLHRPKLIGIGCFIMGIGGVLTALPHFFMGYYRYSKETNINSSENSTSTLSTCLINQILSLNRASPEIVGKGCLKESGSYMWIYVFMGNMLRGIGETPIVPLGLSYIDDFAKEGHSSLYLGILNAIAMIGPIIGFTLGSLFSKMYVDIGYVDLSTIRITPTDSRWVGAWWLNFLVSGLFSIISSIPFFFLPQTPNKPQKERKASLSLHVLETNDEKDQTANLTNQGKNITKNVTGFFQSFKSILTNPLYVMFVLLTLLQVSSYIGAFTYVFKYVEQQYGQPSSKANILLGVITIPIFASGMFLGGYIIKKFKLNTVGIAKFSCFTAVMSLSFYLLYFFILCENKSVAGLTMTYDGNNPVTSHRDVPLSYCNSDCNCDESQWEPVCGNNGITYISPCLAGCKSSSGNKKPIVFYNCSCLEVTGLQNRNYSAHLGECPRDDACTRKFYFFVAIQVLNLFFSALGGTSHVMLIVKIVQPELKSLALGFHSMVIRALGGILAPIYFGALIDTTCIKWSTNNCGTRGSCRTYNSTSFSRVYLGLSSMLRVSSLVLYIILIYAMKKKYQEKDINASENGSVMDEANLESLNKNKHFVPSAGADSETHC
Method in brief: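 HEK-TR cells overexpressing hOATP1B1 or hOATP1B3, run in parallel with control HEK-TR cells, seeded at 1 x 10⁵ cells/well one day before. Time-dependent uptake of 1 μM compound in HBSS at 37 °C, quadruplicates. Uptake stopped with ice-cold buffer, cells washed, lysed and quantified by LC-MS/MS. Uptake ratio calculated against the control cells.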

Mus musculus [8] = assay: Suppression of blood glucose concentration in GLP1(9-36)NH2-treated ob/ob C57Bl/6J mouse model of T2DM at 30 mg/kg, po dosed 1 hrs before test and treated with 60 mg/kg, po OATP/MRP2 inhibitor rifampicin 2.5 hrs prior to oral glucose-tolerance test; assay type: functional, organism-based
Method in brief: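 Male ob/ob mice aged 10–11 weeks, n=7, randomised on blood glucose and fasted overnight. Rifampicin 60 mg/kg p.o. 2.5 h before the oGTT, compound 30 mg/kg p.o. 1 h before, GLP1(9-36)NH2 i.p. 15 min before, each given as indicated. Glucose 2 g/kg orally. Tail-vein glucose by glucometer at 0, 15, 30, 60 and 90 min.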

[9] = Clearance in Wistar rat at 3 mg/kg, iv administered as single dose treated 2 hrs after dosing with 40 mg/kg, po OATP/MRP2 inhibitor rifampicin and measured up to 24 hrs ESI-LC/MS-MS analysis; assay type: ADME, organism-based; conditions: in vivo; method in brief: as §1
[10] = AUClast in Wistar rat at 10 mg/kg, po administered as single dose measured up to 24 hrs ESI-LC/MS-MS analysis; assay type: ADME, organism-based; parameters: dose 10 mg/kg, time < 24 hr, route oral; conditions: in vivo
Method in brief: (§2)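 Single dose of compound: 3 mg/kg i.v. in solution (75% water : 25% of 75% Glycoferol/25% Cremophor) or 10 mg/kg p.o. as wet-milled suspension (0.6% methylcellulose, 0.5% Tween 80 in water); male Wistar rats n=3 per route, female C57Bl6 mice n=24 per route. Plasma sampled 0.25–24 h (p.o.), 0.083–24 h (i.v.); heparinized plasma, acetonitrile precipitation, ESI-LC/MS-MS (LOQ 1 ng/mL rat, 5 ng/mL mouse); noncompartmental analysis, linear trapezoidal.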

Rattus norvegicus [11] = organism: Rattus norvegicus; assay: Improvement in 10 nM GLP1(9-36)NH2-mediated glucose-stimulated insulin secretion in dispersed rat pancreatic islets at 10 uM incubated for 2 hrs under […] conditions by ELISA; assay type: functional
[12] = Oral bioavailability in Wistar rat at 10 mg/kg administered as single dose measured up to 24 hrs ESI-LC/MS-MS analysis; assay type: ADME, organism-based; conditions: in vivo; method in brief: as §2
[13] = Chemical stability in pH 7.4 buffer; assay type: physicochemical
[14] = Metabolic lability in human liver microsomes incubated up to 20 mins by LC-MS/MS analysis
[15] = AUClast in Wistar rat at 10 mg/kg, po administered as single dose treated 2 hrs after dosing with 40 mg/kg, po OATP/MRP2 inhibitor rifampicin and measured up to 24 hrs ESI-LC/MS-MS analysis; assay type: ADME, organism-based; parameters: dose 10 mg/kg, time < 24 hr, route oral; conditions: in vivo; method in brief: as §1

| SMILES | inhibition (Rattus norvegicus [1]) | inhibition (Pancreatic islet) | Activity (Mus musculus [2]) | IC50 (Cytochrome P450 3A4 [3]) [µM] | IC50 (Cytochrome P450 3A4 [4]) [µM] | bioavailability [5] [%] | permeability [6] [×10⁻⁷ cm/s] | Activity [7] | Activity (Mus musculus [8]) | clearance [9] [mL/min/kg] | AUClast [10] [ng·h/mL] | Activity (Rattus norvegicus [11]) | bioavailability [12] [%] | Stability [13] [%] | metabolized at 20 min [14] [%] | AUC(0-t) at 24 h [15] [ng·h/mL] |
| --- | --- | --- | --- | --- | --- | --- | --- | --- | --- | --- | --- | --- | --- | --- | --- | --- |
| CC(O)CCN1C[C@H]2c3c(c4ccccc4n3C(=O)OC(C)(C)C)C[C@@H](C1=O)N2C(=O)CC1CCC(F)(F)CC1 (stereo partly specified) | Active | Active |  |  |  |  |  |  |  |  |  |  |  |  |  |  |
| CC(C)(C)OC(=O)n1c2c(c3ccccc31)C[C@H]1C(=O)N3C[C@@H](CC(=O)O)C[C@H]3[C@@H]2N1C(=O)CC1CCC(F)(F)CC1 |  |  | inactive | > 50 | > 50 | 100 | 0.18 | Tde | Active | 19.2 | 110 | inactive | 9 | 99 | 20 | 7340 |
